{"source": "ChEMBL document CHEMBL1142205", "about": "(Antimicrob Agents Chemother, 2007)", "key": {"[1]": {"test_system": "Plasmodium falciparum", "assay": "(§1) Antimalarial activity against chloroquine-susceptible Plasmodium falciparum D10", "format": "functional, organism-based", "in_short": "(§2)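 Asexual P. falciparum cultured in human O+ erythrocytes at 37°C under 5% CO2/3% O2 and sorbitol-synchronised. Ring stages were set at 1% parasitemia and 5% hematocrit in low-hypoxanthine medium, in triplicate. […] Uninfected-RBC counts were subtracted and IC50/IC90 taken by linear regression with 95% CI.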"}, "[2]": {"test_system": "Plasmodium falciparum", "assay": "Increased DNA damage in Plasmodium falciparum after 12 hrs in TUNEL assay", "format": "functional, organism-based", "in_short": "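Ring-stage parasites exposed to 20 or 50 μM for 12 h, with or without 400 μM mannitol. Percoll-purified, fixed on poly-L-lysine slides, TUNEL with fluorescein-dUTP, propidium iodide counterstain. 300 cells scored per treatment for percent labeled; triplicate samples.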"}, "[3]": {"test_system": "Plasmodium falciparum", "assay": "Inhibition of nuclear GCN5 in Plasmodium falciparum after 8 hrs by liquid HAT assay at 25 to 100 uM"}, "[4]": {"test_system": "Plasmodium falciparum", "assay": "Restoration of nuclear GCN5 activity in Plasmodium falciparum at 50 uM in presence of 300 uM mannitol"}, "[5]": {"test_system": "Plasmodium falciparum", "assay": "Restoration of nuclear GCN5 activity in Plasmodium falciparum at 50 uM in presence of 400 units/ml superoxide dismutase"}, "[6]": {"test_system": "Plasmodium falciparum", "assay": "Antimalarial activity against chloroquine-resistant Plasmodium falciparum 7G8", "format": "functional, organism-based", "in_short": "as §2"}, "[7]": {"test_system": "Plasmodium falciparum", "assay": "Inhibition of GCN5 in Plasmodium falciparum assessed as hyperacetylation of H3-K9 and H3-K14 at 20 uM after 12 hrs", "details": "3D7, in the assay text read “hypoacetylation” for “hyperacetylation”", "in_short": "(§3)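 Unsynchronized 3D7 cultures exposed to 20 μM drug for 4 or 12 h (aliquots treated from 0 or 8 h, all harvested at 12 h), with or without 300 μM mannitol. Histones acid-extracted, equal amounts run on SDS-PAGE and immunoblotted with acetylation site-specific antibodies; anti-H4 as loading control.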"}, "[8]": {"test_system": "Plasmodium falciparum", "assay": "Pro-oxidant activity in Plasmodium falciparum as increased ROS", "format": "functional, organism-based", "in_short": "(§4)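 Parasitized cells preloaded with 50 μM DCFH-DA, 37°C, 30 min, washed, then exposed to drug for 4 h, alone or with mannitol (50 μM) or ascorbic acid plus reduced glutathione (1 mM each). Flow cytometry at ex 485/em 535 nm; ROS taken as mean fluorescence intensity. SD from three experiments.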"}, "[9]": {"test_system": "Plasmodium falciparum", "assay": "Antimalarial activity against chloroquine-resistant Plasmodium falciparum Dd2", "format": "functional, organism-based", "in_short": "as §2"}, "[10]": {"test_system": "Plasmodium falciparum", "assay": "Growth inhibition of chloroquine-resistant Plasmodium falciparum 7G8 at 20 uM", "format": "functional, organism-based", "in_short": "(§5)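 Sorbitol-synchronised ring-stage parasites were seeded at 0.5% parasitemia and 5% hematocrit in 24-well plates. […] Parasitemia was counted daily for 4 days on Giemsa-stained smears, as means of three replicate samples.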"}, "[11]": {"test_system": "Plasmodium falciparum", "assay": "Increase of Plasmodium falciparum 3D7 nuclear DNA damage by real-time PCR analysis", "format": "functional", "in_short": "(§6)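 3D7 early trophozoites at 5% parasitemia and 5% hematocrit exposed to drug or DMSO for 6 h at 37°C. Genomic DNA by proteinase K/phenol-chloroform, quantified by dot blot; SYBR green real-time PCR on 1 ng DNA. Lesions derived from CT shift relative to control, control amplification efficiency set at 1.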"}, "[12]": {"test_system": "Plasmodium falciparum", "assay": "Growth restoration of Plasmodium falciparum at 50 uM with 300 uM mannitol", "format": "functional, organism-based", "in_short": "(§7)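 Maturation assay: synchronized ring-stage parasites in 24-well plates with 50 μM drug and increasing mannitol concentrations. When control schizonts matured, schizonts per 5,000 red cells counted in each well.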"}, "[13]": {"test_system": "Plasmodium falciparum", "assay": "Increased intracellular reactive oxygen species in Plasmodium falciparum at 1 uM", "format": "functional, organism-based", "in_short": "as §4"}, "[14]": {"test_system": "Plasmodium falciparum", "assay": "Increase of Plasmodium falciparum 3D7 mitochondrial DNA damage by real-time PCR analysis", "format": "functional", "in_short": "as §6"}, "[15]": {"test_system": "Plasmodium falciparum", "assay": "Growth inhibition of chloroquine-susceptible Plasmodium falciparum 3D7 at 20 uM", "format": "functional, organism-based", "in_short": "(§8)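 Strain 3D7, sorbitol-synchronized rings, seeded at 0.5% parasitemia, 5% hematocrit in O+ erythrocytes, RPMI/Albumax medium, 37°C, 5% CO2/3% O2. Continuous exposure to 5 or 20 μM (or none); parasitemia counted daily for 4 days on Giemsa smears, three replicates per point.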"}, "[16]": {"test_system": "Plasmodium falciparum", "assay": "Increase in intracellular reactive oxygen species in Plasmodium falciparum at 50 uM", "format": "functional, organism-based", "in_short": "as §4"}, "[17]": {"test_system": "Plasmodium falciparum", "assay": "Growth inhibition of chloroquine-resistant Plasmodium falciparum 7G8 at 5 uM", "format": "functional, organism-based", "in_short": "as §5"}, "[18]": {"test_system": "Plasmodium falciparum", "assay": "Decreased reactive oxygen species in Plasmodium falciparum with 1 mM ascorbic acid and 1 mM reduced glutathione", "format": "functional, organism-based", "in_short": "as §4"}, "[19]": {"test_system": "Plasmodium falciparum", "assay": "Growth restoration of Plasmodium falciparum at 50 uM with 400 uM mannitol", "format": "functional, organism-based", "in_short": "as §7"}, "[20]": {"test_system": "Plasmodium falciparum", "assay": "Inhibition of Plasmodium falciparum 3D7 recombinant GCN5 by HAT assay at 100 uM", "in_short": "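Recombinant PfGCN5 HAT domain (30 ng) with 1 μg bovine core histones preincubated ± drug in HAT buffer, 30°C, 10 min, then 0.1 μCi [3H]acetyl-CoA for 10 min. Half spotted on P-81 filters, washed at pH 9.2, scintillation counted; half resolved by SDS-PAGE/fluorography. DMSO solvent control; triplicates.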"}, "[21]": {"test_system": "Plasmodium falciparum", "assay": "Restoration of nuclear GCN5 activity in Plasmodium falciparum at 50 uM in presence of 5000 units/ml catalase"}, "[22]": {"test_system": "Plasmodium falciparum", "assay": "Decreased reactive oxygen species in Plasmodium falciparum with 50 uM mannitol", "format": "functional, organism-based", "in_short": "as §4"}, "[23]": {"test_system": "Plasmodium falciparum", "assay": "Growth arrest of Plasmodium falciparum at 50 uM", "format": "functional, organism-based", "in_short": "as §7"}, "[24]": {"test_system": "Plasmodium falciparum", "assay": "Growth inhibition of chloroquine-susceptible Plasmodium falciparum 3D7 at 5 uM", "format": "functional, organism-based", "in_short": "as §8"}, "[25]": {"test_system": "Plasmodium falciparum", "assay": "Activity of GCN5 in Plasmodium falciparum assessed as increase in acetylation of H3-K9 and H3-K14 at 20 uM in presence of mannitol", "in_short": "as §3"}, "[26]": {"test_system": "Plasmodium falciparum", "assay": "as §1", "format": "functional, organism-based", "in_short": "as §2", "remark": "listed apart in the source"}}, "note": "The source made the active and inactive calls. No cut-off for these calls is given here.", "data": [{"smiles": "COc1cc(/C=C/C(=O)CC(=O)/C=C/c2ccc(O)c(OC)c2)ccc1O", "note": "[CURCUMIN]", "values": [{"measurement": "IC50", "setting": "[1]", "result": 22.9, "unit": "µM"}, {"measurement": "IC90", "setting": "[1]", "result": 41.3, "unit": "µM"}, {"measurement": "Activity", "setting": "[2]", "result": "Active"}, {"measurement": "Activity", "setting": "[3]", "result": "Active"}, {"measurement": "Activity", "setting": "[4]", "result": "Active"}, {"measurement": "Activity", "setting": "[5]", "result": "Active"}, {"measurement": "IC50", "setting": "[6]", "result": 29.6, "unit": "µM"}, {"measurement": "IC90", "setting": "[6]", "result": 53.3, "unit": "µM"}, {"measurement": "Activity", "setting": "[7]", "result": "Active"}, {"measurement": "Activity", "setting": "[8]", "result": "Dose-dependent effect"}, {"measurement": "IC50", "setting": "[9]", "result": 27.4, "unit": "µM"}, {"measurement": "IC90", "setting": "[9]", "result": 49.4, "unit": "µM"}, {"measurement": "Activity", "setting": "[10]", "result": "Active"}, {"measurement": "Activity", "setting": "[11]", "result": "Active"}, {"measurement": "Activity", "setting": "[12]", "result": "Active"}, {"measurement": "Activity", "setting": "[13]", "result": "Active"}, {"measurement": "Activity", "setting": "[14]", "result": "Active"}, {"measurement": "Activity", "setting": "[15]", "result": "Active"}, {"measurement": "Activity", "setting": "[16]", "result": "Active"}, {"measurement": "Activity", "setting": "[17]", "result": "Active"}, {"measurement": "Activity", "setting": "[18]", "result": "Active"}, {"measurement": "Activity", "setting": "[19]", "result": "Active"}, {"measurement": "inhibition", "setting": "[20]", "result": 95, "unit": "%"}, {"measurement": "Activity", "setting": "[21]", "result": "Active"}, {"measurement": "Activity", "setting": "[22]", "result": "Active"}, {"measurement": "Activity", "setting": "[23]", "result": "Active"}, {"measurement": "Activity", "setting": "[24]", "result": "Active"}, {"measurement": "Activity", "setting": "[25]", "result": "Active"}, {"measurement": "IC50", "setting": "[26]", "result": 22.9, "unit": "µM"}, {"measurement": "IC90", "setting": "[26]", "result": 41.3, "unit": "µM"}]}]}
